The text below walks through data of PMC3325786 (Cancer Research, 2011).

DNP = 2,4-dinitrophenyl quencher group; MCA = fluorogenic coumarin group

Data set [1] deals with T1, Taspase1 (Homo sapiens, UniProt Q9H6P5).
T1 sequence (Q9H6P5 1-233 limits assumed): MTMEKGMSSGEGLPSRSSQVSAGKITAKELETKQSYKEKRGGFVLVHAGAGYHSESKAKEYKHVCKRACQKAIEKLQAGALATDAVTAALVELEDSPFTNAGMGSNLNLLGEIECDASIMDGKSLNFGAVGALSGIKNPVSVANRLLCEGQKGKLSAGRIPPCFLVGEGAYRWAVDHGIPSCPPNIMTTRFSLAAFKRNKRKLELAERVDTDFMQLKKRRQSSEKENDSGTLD
T1 sequence (Q9H6P5 234-420 limits assumed): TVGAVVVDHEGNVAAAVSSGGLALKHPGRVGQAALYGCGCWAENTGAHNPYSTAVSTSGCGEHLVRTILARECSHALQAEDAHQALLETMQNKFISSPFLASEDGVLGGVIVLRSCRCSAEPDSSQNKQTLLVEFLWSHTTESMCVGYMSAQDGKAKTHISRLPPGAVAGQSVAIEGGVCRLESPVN
Nature of the data set: In vitro cleavage of radiolabeled p75MLL reporter by recombinant Taspase1. In kind it is biochemical. The conditions noted are these: for activity against Taspase1 (cleavage of p75MLL): in vitro cleavage assay.

The target of data set [2] is T2, Taspase1 precursor (p50T1α-β) (Homo sapiens, UniProt Q9H6P5).
T2 sequence (Q9H6P5 1-420): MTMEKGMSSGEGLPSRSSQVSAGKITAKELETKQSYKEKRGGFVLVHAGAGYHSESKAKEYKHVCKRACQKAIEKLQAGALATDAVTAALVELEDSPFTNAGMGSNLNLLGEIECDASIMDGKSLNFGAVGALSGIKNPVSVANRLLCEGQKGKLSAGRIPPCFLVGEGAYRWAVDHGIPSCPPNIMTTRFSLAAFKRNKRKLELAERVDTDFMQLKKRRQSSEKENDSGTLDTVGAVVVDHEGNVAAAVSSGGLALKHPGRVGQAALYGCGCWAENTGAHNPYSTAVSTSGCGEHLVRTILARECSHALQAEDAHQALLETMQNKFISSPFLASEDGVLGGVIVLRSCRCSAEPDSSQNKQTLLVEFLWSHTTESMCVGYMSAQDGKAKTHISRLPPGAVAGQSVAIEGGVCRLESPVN
The data set can be described thus: Intramolecular autoproteolysis of radiolabeled Taspase1 precursor p50T1α-β. The conditions noted are these: increasing amounts, 6 hours at 30°C. Type of data set: biochemical. The procedure, abridged:
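Radiolabeled 50 kD Taspase1 precursor (p50T1α-β, 0.5 μl) incubated in cleavage buffer at 30°C for 6 hours with indicated concentrations of test compound. Maturation is scored as autoproteolytic conversion to the 28 kD α and 22 kD β subunits.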

The test system of the next data set is U251 cells. The data set can be described thus: Growth inhibition of NCI60 brain tumor cell lines. The conditions noted are these: NCI DTP GI50 data confirmed by MTT, 2 days. In kind it is cell-based, human.
Data set [3] is described as follows: In vivo toxicity profile after short term tail vein injections. Also noted: species or system mouse.
In another data set the test system is MMTV-neu breast cancers. Nature of the data set: MMTV-neu mouse breast cancer model. In kind it is in vivo. The conditions noted are these: every other day, 5 intravenous injections.
The target of the next data set is Caspase8 (Homo sapiens, UniProt Q14790). Nature of the data set: Caspase8-p22Bid in vitro cleavage assay. Type of data set: biochemical. The conditions noted are these: 1 mM compound, 250 ng rCaspase8.
The test system of the next data set is MMTV-wnt breast cancers. Nature of the data set: MMTV-wnt mouse breast cancer model. The conditions noted are these: every other day, 5 intravenous injections. In kind it is in vivo.
Data set [4] has as its target T1, Taspase1. The data set can be described thus: FRET-based Taspase1 cleavage assay with FRPR reporter. Type of data set: biochemical.
For a further data set, the system named is U251 xenograft. The data set can be described thus: U251 brain tumor xenograft, bioluminescent imaging. In kind it is in vivo, mouse. The conditions noted are these: treated on days 0, 2 and 4; compared to vehicle. The gist of the method:
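U251 cells stably expressing firefly luciferase were implanted subcutaneously into the flanks of male NOD-scid IL2Rγ−/− mice aged 6–8 weeks on day −1. Test compound was given at indicated doses on days 0, 2 and 4. Tumor mass was followed by bioluminescence imaging, normalized to 1 at day 0. Mean ± SD of 4 tumors per arm.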

For the next data set, the system named is autotaxin. The conditions noted are these: cited from earlier work.
In data set [5] the test system is Taspase1−/−;Taspase1 MEFs. The data set can be described thus: MTT relative cell number in SV40-transformed MEFs. The conditions noted are these: 1uM, 2 days. Type of data set: cell-based, mouse.
Where [6] appears, read: short term tail vein injections.

Caspase8, sequence (Q14790 217-374 limits assumed, species assumed): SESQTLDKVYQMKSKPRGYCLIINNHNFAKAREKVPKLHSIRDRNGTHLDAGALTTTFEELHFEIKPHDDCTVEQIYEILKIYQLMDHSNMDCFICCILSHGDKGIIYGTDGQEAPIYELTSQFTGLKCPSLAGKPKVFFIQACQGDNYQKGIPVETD
Caspase8, sequence (Q14790 385-479 limits assumed, species assumed): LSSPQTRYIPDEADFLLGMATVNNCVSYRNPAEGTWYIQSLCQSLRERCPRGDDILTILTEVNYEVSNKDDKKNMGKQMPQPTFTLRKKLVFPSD

For the molecule `CC(C)C[C@H](NC(=O)[C@H](Cc1ccccc1)NC(=O)c1cnccn1)B(O)O` [Bortezomib, reference compound], the “activity against Taspase1 (cleavage of p75MLL)” value (shortened to “activity against Taspase1”) on Taspase1 [1] is “no activity”.
As for `COc1ccc(C(=O)OCc2ccc3c(c2)OCO3)cc1` [NSC23953], the “activity against Taspase1” value at Taspase1 [1] is reported as “no demonstrable activity”.
The same measure, in the same setting: under `O=[N+]([O-])c1cccc(NCNc2cccc([N+](=O)[O-])c2)c1` [NSC47905] stands “no demonstrable activity”.
Broadly, the IC50 is the concentration that gives 50% inhibition. Regarding `O=[As](O)(O)c1ccc(Cc2ccc([As](=O)(O)O)cc2)cc1` [NSC48300, [4-[(4-arsonophenyl)methyl]phenyl] arsonic acid], the “impact on Taspase1 autoproteolysis” value in data set [2] is given as “no impact”. The “sensitivity to treatment in vitro among NCI60 brain tumor cell lines” value in the data set on U251 cells is “most sensitive”. Also, in data set [3] (complete blood counts), the hemoglobin levels result is listed as “decrease” and the “white blood cell counts” value is reported as “decrease”. Also, the injection site damage result in data set [3] (repetitive tail vein treatment) was “fibrotic damages of regional vessels at injection sites”. Further, in [3] (setting [6]), the “blood chemistry: LDH level” value was “significant decrease”; the “blood chemistry: electrolytes and kidney functions” value is reported as “certain alterations”; the “histological examination of major organs” value is “did not reveal any obvious abnormalities”. Moreover, the “growth of MMTV-neu breast cancers” value in the data set with MMTV-neu breast cancers was “consistently disrupted the growth”. In addition, the “specificity: Caspase8-mediated cleavage of p22Bid” value at Caspase8 was “specifically targeted Taspase1”. In the data set on MMTV-wnt breast cancers, the “growth of MMTV-wnt breast cancers” value is “no effects”. Besides, the mode of inhibition entry on Taspase1 [4] (non-linear regression of reaction curves) is “non-competitive”. Also, in the data set with U251 xenograft, the “tumor growth by bioluminescent imaging” value is “stasis of tumor growth”. For the same molecule, the “lysophospholipase D activity of autotaxin” value with autotaxin is “inhibited”. Besides, the IC50 at Taspase1 [1] is roughly 7.5 µM. The “reversible or irreversible inhibition (extended pre-incubation)” value at Taspase1 [1] (5 μM, pre-incubation for extended periods of time) is recorded as “reversible”. Further, in [5], the “sensitivity compared to parental Taspase1−/− cell line” value is “increased sensitivity”.
As to `O=C(O)Cc1ccc(Oc2ccc(CC(=O)O)cc2)cc1` [NSC74084], the “activity against Taspase1” value on Taspase1 [1] is “no demonstrable activity”.
For the molecule `Cc1cc(Cc2ccc3c(c2)OCO3)ccc1OCC(=O)O` [NSC352678], at Taspase1 [1], the “activity against Taspase1” value is on record as “no demonstrable activity”.
As to `O=[As](O)(O)O` [arsenic acid, reference compound], the “inhibition of Taspase1 by free arsenic acid” value on Taspase1 [1] (up to 1 mM, 5 ng rTaspase1, 30 min preincubation) is listed as “no detectable inhibition”.
Broadly, the Km is the substrate concentration at which the rate is half of its maximum. Turning to “MCA-KISQLDGVDD-DNP ({MCA}-KISQLDGVDD-{DNP}) [FRPR, reference compound]”, in the data set with Taspase1 [4] (read-out: apparent KM, substrate of Taspase1), the Michaelis constant (Km) turned out to be 9.06 ± 2.8 µM.
